ChEMBL document CHEMBL1255283, “Comparative efficacies of rifaximin and vancomycin for treatment of Clostridium difficile-associated diarrhea and prevention of disease recurrence in hamsters” (2008)
Calls of active or inactive are those of the source. The calls are words filed in the database; no cut-off is given here.

Tests used:
[1] = tested on: Clostridioides difficile; assay: Antibacterial activity against Clostridium difficile VPI 10463 infected in golden syrian hamster assessed as survival of the […] at 100 mg/kg/day for 5 days measured after 7 days; assay type: functional
How it was run: (§1)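 Prevention design in hamsters (n = 10/group): clindamycin phosphate 10 mg/kg sc on day 0, oral gavage infection with C. difficile VPI 10463 on day 1. Rifaximin suspended in 0.1 M phosphate buffer pH 7.4 plus 4.5‰ SDS, given by gavage once daily from day 1 for 5 doses; vehicle and uninfected controls. Survivors sacrificed day 7. Weight change is % of initial body weight; non-survivors excluded.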

[2] = tested on: Clostridioides difficile; assay: Antibacterial activity against Clostridium difficile VPI 10463 infected in golden syrian hamster assessed as survival of the […] at 50 mg/kg/day for 5 days measured after 7 days; assay type: functional; how it was run: as §1
[3] = tested on: Clostridioides difficile; assay: Antibacterial activity against Clostridium difficile VPI 10463 infected in golden syrian hamster assessed as body weight loss at 100 mg/kg/day for 5 days measured after 7 days relative to initial body weight; assay type: functional; how it was run: as §1
[4] = tested on: Clostridioides difficile; assay: Antibacterial activity against Clostridium difficile VPI 10463 infected in golden syrian hamster assessed as body weight loss at 50 mg/kg/day for 5 days measured after 7 days relative to initial body weight; assay type: functional; how it was run: as §1
[5] = tested on: Clostridioides difficile; assay: Antibacterial activity against Clostridium difficile VPI 10463 infected in golden syrian hamster assessed as body weight loss at 25 mg/kg/day for 5 days measured after 7 days relative to initial body weight; assay type: functional; how it was run: as §1
[6] = tested on: Clostridioides difficile; assay: Antibacterial activity against Clostridium difficile VPI 10463 infected in golden syrian hamster assessed as survival of the […] at 100 mg/kg/day administered 24 hrs after infection for 5 days measured after 7 days; assay type: functional, organism-based
How it was run: (§2)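 Treatment design in hamsters (10/group per cohort): clindamycin phosphate 10 mg/kg sc on day 0, gavage infection with VPI 10463 on day 1. Oral rifaximin, suspended in phosphate buffer pH 7.4 with 4.5‰ SDS, given daily by gavage from day 2 for five doses. Survival read at day 7, with Kaplan-Meier and log-rank analysis.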

[7] = tested on: Clostridioides difficile; assay: Antibacterial activity against Clostridium difficile VPI 10463 infected in golden syrian hamster assessed as survival of the […] at 50 mg/kg/day administered 24 hrs after infection for 5 days measured after 7 days; assay type: functional, organism-based; how it was run: as §2
[8] = tested on: Clostridioides difficile; assay: Antibacterial activity against Clostridium difficile VPI 10463 infected in golden syrian hamster assessed as survival of the […] at 100 mg/kg/day administered 24 hrs after infection for 5 days measured after 28 days; assay type: functional
How it was run: (§3)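 Relapse study: hamsters given clindamycin phosphate 10 mg/kg sc on day 0 and infected with VPI 10463 by gavage on day 1. Daily oral rifaximin by gavage in SDS/phosphate buffer vehicle on days 2–6. Animals followed about one month for recurrence, with Kaplan-Meier survival. Body weight tracked over time as % of initial weight.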

[9] = tested on: Clostridioides difficile; assay: Antibacterial activity against Clostridium difficile VPI 10463 infected in golden syrian hamster assessed as body weight gain at 100 mg/kg/day for 5 days relative to initial body weight; assay type: functional; how it was run: as §3
[10] = tested on: Clostridioides difficile; assay: Antibacterial activity against Clostridium difficile VPI 10463 infected in golden syrian hamster assessed as survival of the […] at 50 mg/kg/day administered 24 hrs after infection for 5 days measured after 28 days; assay type: functional, organism-based; how it was run: as §3
[11] = tested on: Clostridioides difficile; assay: Antibacterial activity against Clostridium difficile VPI 10463 infected in golden syrian hamster assessed as survival of the […] at 25 mg/kg/day administered 24 hrs after infection for 5 days measured after 28 days; assay type: functional, organism-based; how it was run: as §3
[12] = tested on: Clostridioides difficile; assay: Antibacterial activity against Clostridium difficile VPI 10463 infected in golden syrian hamster assessed as survival of the […] at 25 mg/kg/day administered 24 hrs after infection for 5 days measured after 7 days; assay type: functional; how it was run: as §2

`CO[C@H]1/C=C/O[C@@]2(C)Oc3c(C)c(O)c4c(O)c(c5c(nc6cc(C)ccn65)c4c3C2=O)NC(=O)/C(C)=C\C=C\[C@H](C)[C@H](O)[C@@H](C)[C@@H](O)[C@@H](C)[C@H](OC(C)=O)[C@@H]1C` [RIFAXIMIN] gave a survival at 100 mg/kg/day [1] of 80%, a survival at 50 mg/kg/day [2] of 70% and an Activity [3] of -8.1%. For the same compound, the Activity [4] was -7.9%, the Activity [5] was -8.4% and the Activity [6] was “Active”. For the same compound, the Activity [7] was “Active”, the survival at 100 mg/kg/day [8] was 100% and the Activity [9] was 16.7%. For the same compound, the Activity [10] was “Active” and the Activity [11] was “Active”.

With `CN[C@H](CC(C)C)C(=O)N[C@H]1C(=O)N[C@@H](CC(N)=O)C(=O)N[C@H]2C(=O)N[C@H]3C(=O)N[C@H](C(=O)N[C@H](C(=O)O)c4cc(O)cc(O)c4-c4cc3ccc4O)[C@H](O)c3ccc(c(Cl)c3)Oc3cc2cc(c3O[C@@H]2O[C@H](CO)[C@@H](O)[C@H](O)[C@H]2O[C@H]2C[C@](C)(N)[C@H](O)[C@H](C)O2)Oc2ccc(cc2Cl)[C@H]1O` [VANCOMYCIN] the survival at 50 mg/kg/day [2] was 70%, the Activity [4] was -6.6% and the Activity [7] was “Active”. For the same compound, the survival at 25 mg/kg/day [12] was 80%, the survival at 100 mg/kg/day [8] was 25% and the Activity [10] was “Active”. For the same compound, the Activity [11] was “Active”.
